In ChEMBL document CHEMBL1770130, “Design, synthesis, and in vivo characterization of a novel series of tetralin amino imidazoles as γ-secretase inhibitors: discovery of PF-3084014” (Bioorg Med Chem Lett, 2011):
pEC50, pIC50: −log10 of the molar value. Activity calls are given as the source filed them. No cut-off for these calls is given here.

Experiments:
[1] = Ratio of EC50 for gamma secretase-mediated notch processing in C57BL/6 mouse fetal thymic organ cultures to plasma concentration observed at brain ED50 of total beta-amyloid level
In short: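 FTOC EC50 divided by the plasma concentration at the brain ED50. That plasma concentration was obtained by linear least-squares regression of dose against measured plasma concentration in guinea pigs.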

Cavia porcellus [2] = assay: Antialzheimer activity in sc dosed guinea pig assessed as reduction of total amyloid beta level in brain after 3 hrs by DELFIA-based ELISA; assay type: functional
In short: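 Guinea pigs dosed sc over a range of doses and brain Aβ1-X measured by DELFIA ELISA at 3 h; brain ED50 derived from the dose–response.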

Gamma-secretase [3] = assay: Inhibition of gamma-secretase in human H4 cells expressing APP Swedish mutant assessed as inhibition of amyloid beta (1 to x) production by whole cell assay
[4] = Effect on gamma secretase-mediated notch processing in C57BL/6 mouse fetal thymic organ cultures assessed as reduction of B and T-cell populations after 45 mins by FACS analysis
human MDR1 (P-gp) = assay: Efflux ratio of permeability from basolateral to apical side to apical to basolateral side of MDCK cells expressing human MDR1; assay type: ADME, cell-based, Canis lupus familiaris; settings: dog
In short: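 MDCK cells transfected with human P-glycoprotein (MDR1); efflux ratio calculated as B→A over A→B permeability.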

Gamma-secretase [5] = assay: Inhibition of gamma-secretase in human HeLa cells assessed as inhibition of amyloid beta (1 to 40) production by DELFIA-based immunoassay; assay type: cell-based
Cavia porcellus [6] = assay: Antialzheimer activity in guinea pig assessed as reduction of total amyloid beta level in plasma at 10 mg/kg, sc after 3 to 10 hrs by DELFIA-based ELISA; assay type: functional, organism-based; parameters: dose 10 mg/kg
In short: (§1)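 Guinea pigs given a single sc dose (3.2–32 mg/kg); brain, CSF and plasma taken at 3 h for the dose–response, or at intervals of 3 to 24 h after 10 mg/kg for the time course. Aβ1-X, Aβ1-40 and Aβ1-42 measured by DELFIA ELISA. Data given as percentage of vehicle; one-way ANOVA with Dunnett's post-hoc versus vehicle, p<0.05.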

Cavia porcellus [7] = assay: Antialzheimer activity in guinea pig assessed as reduction of total amyloid beta level in cerebral spinal fluid at 10 mg/kg, sc after 24 hrs by DELFIA-based ELISA; assay type: functional, organism-based; parameters: dose 10 mg/kg
In short: (§2)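 Guinea pigs dosed once at 10 mg/kg sc, tissues sampled up to 24 h. Aβ1-X in brain, CSF and plasma measured by DELFIA ELISA and expressed as percentage of vehicle; one-way ANOVA with Dunnett's test versus vehicle, p<0.05.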

Cavia porcellus [8] = assay: Antialzheimer activity in guinea pig assessed as reduction of total amyloid beta level in brain at 10 mg/kg, sc after 24 hrs by DELFIA-based ELISA; assay type: functional, organism-based; parameters: dose 10 mg/kg; in short: as §2
Cavia porcellus [9] = assay: Antialzheimer activity in guinea pig assessed as reduction of total amyloid beta level in plasma at 10 mg/kg, sc after 24 hrs by DELFIA-based ELISA; assay type: functional, organism-based; parameters: dose 10 mg/kg; in short: as §2
[10] = Drug concentration in guinea pig brain at 3.2 mg/kg, sc; assay type: ADME, organism-based, Cavia porcellus; parameters: dose 3.2 mg/kg, route subcutaneous; settings: in vivo
In short: (§3)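 Guinea pigs given a single 3.2 mg/kg sc dose; drug concentrations in plasma and brain determined at the 3 h sampling point.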

[11] = Ratio of EC50 for gamma secretase-mediated notch processing in C57BL/6 mouse fetal thymic organ cultures to IC50 for APP by whole cell assay
Cavia porcellus [12] = assay: Antialzheimer activity in guinea pig assessed as reduction of total amyloid beta level in brain at 7 to 32 mg/kg, sc administered 3 doses over 24 hrs measured after 3 hrs last post dose by DELFIA-based ELISA; assay type: functional, organism-based
In short: (§4)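 Guinea pigs dosed sc at 7 or 32 mg/kg three times over 24 h (0, 12, 24 h). Tissues collected 3 h after the final dose, and Aβ measured by DELFIA ELISA; compared with vehicle by one-way ANOVA and Dunnett's test.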

Cavia porcellus [13] = assay: Antialzheimer activity in guinea pig assessed as reduction of total amyloid beta level in brain at 3.2 mg/kg, sc after 3 hrs by DELFIA-based ELISA; assay type: functional; parameters: scale not given: the % may be the effect or the level left; settings: route subcutaneous; in short: as §1
[14] = Plasma concentration in guinea pig at 3.2 mg/kg, sc; assay type: ADME, organism-based, Cavia porcellus; parameters: dose 3.2 mg/kg, route subcutaneous; settings: in vivo; in short: as §3
Cavia porcellus [15] = assay: Reduction of marginal zone of B cell populations in guinea pig at 7 mg/kg, sc administered 3 doses over 24 hrs measured after 3 hrs last post dose by FACS analysis; assay type: organism-based; parameters: dose 7 mg/kg, route subcutaneous; settings: in vivo
In short: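 Guinea pigs dosed sc at 7 mg/kg at 0, 12 and 24 h. Spleen marginal zone and whole-blood B cells counted by flow cytometry 3 h after the last dose.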

Cavia porcellus [16] = assay: Antialzheimer activity in guinea pig assessed as reduction of total amyloid beta level in brain at 10 mg/kg, sc after 3 to 10 hrs by DELFIA-based ELISA; assay type: functional, organism-based; parameters: dose 10 mg/kg; in short: as §1
Cavia porcellus [17] = assay: Antialzheimer activity in guinea pig assessed as reduction of total amyloid beta level in cerebral spinal fluid at 10 mg/kg, sc after 3 to 10 hrs by DELFIA-based ELISA; assay type: functional, organism-based; parameters: dose 10 mg/kg; in short: as §1
Cavia porcellus [18] = assay: Antialzheimer activity in guinea pig assessed as reduction of total amyloid beta level in plasma at 7 to 32 mg/kg, sc administered 3 doses over 24 hrs measured after 3 hrs last post dose by DELFIA-based ELISA; assay type: functional, organism-based; in short: as §4
Cavia porcellus [19] = assay: Antialzheimer activity in guinea pig assessed as reduction of total amyloid beta level in plasma at 3.2 mg/kg, sc after 3 hrs by DELFIA-based ELISA; assay type: functional; parameters: scale not given: the % may be the effect or the level left; settings: route subcutaneous; in short: as §1
Cavia porcellus [20] = assay: Antialzheimer activity in guinea pig assessed as reduction of total amyloid beta level in cerebral spinal fluid at 3.2 mg/kg, sc after 3 hrs by DELFIA-based ELISA; assay type: functional; parameters: scale not given: the % may be the effect or the level left; settings: route subcutaneous; in short: as §1

| Compound | pIC50 (Gamma-secretase [3]) | pEC50 [4] | efflux ratio (human MDR1 (P-gp)) | pIC50 (Gamma-secretase [5]) | ED50 (Cavia porcellus [2]) [mg/kg] | other results |
| --- | --- | --- | --- | --- | --- | --- |
| CCC[C@H](N[C@H]1CCc2cc(F)cc(F)c2C1)C(=O)Nc1cn(C(C)(C)CNCC(C)(C)C)cn1 [NIROGACESTAT] |  | 5.74 |  |  | 2.3 |  |
| CCC[C@H](NCCC(C)C)C(=O)Nc1cn(C(C)(C)CN2CCCC2)cn1 | 5.51 |  | 4.4 | < 5.00 |  |  |
| CCC[C@H](NC(CC)CC)C(=O)Nc1cn(C(C)(C)CN2CCCC2)cn1 | 6.51 |  | 2.3 | 5.21 |  |  |
| CCC[C@H](NC1COc2ccccc2C1)C(=O)Nc1cn(C(C)(C)CN2CCCC2)cn1 (some centres undefined) | 6.81 |  | 2.9 | 7.03 |  |  |
| CCC[C@H](NC1CCc2cccc(Cl)c2C1)C(=O)Nc1cn(C(C)(C)CN2CCCC2)cn1 (mixture of isomers) | 7.33 |  | 3.3 | 7.51 |  |  |
| CCC[C@H](NC1CCc2ccccc2C1)C(=O)Nc1cn(C(C)(C)CN2CCCC2)cn1 (some centres undefined) | 7.27 |  | 2.2 | 7.07 |  |  |
| CCC[C@H](NC(=O)Cc1cc(F)cc(F)c1)C(=O)Nc1cn(C(C)(C)CNCC(C)(C)C)cn1 |  |  | 8.4 |  |  |  |
| CCC[C@H](NCc1cc(F)cc(F)c1)C(=O)Nc1cn(C(C)(C)CN2CCCC2)cn1 | 6.32 |  | 1.8 | 6.30 |  |  |
| CCC[C@H](NCCc1cc(F)cc(F)c1)C(=O)Nc1cn(C(C)(C)CN2CCCC2)cn1 | 6.12 |  | 1.9 | 6.60 |  |  |
| CCC[C@H](NC1Cc2ccccc2C1)C(=O)Nc1cn(C(C)(C)CN2CCCC2)cn1 | 6.57 |  | 1.8 | 6.83 |  |  |

More lines, in order of rising pIC50 (Gamma-secretase [3]), values ahead:

| pIC50 (Gamma-secretase [3]) | pEC50 [4] | efflux ratio (human MDR1 (P-gp)) | pIC50 (Gamma-secretase [5]) | Compound | ED50 (Cavia porcellus [2]) [mg/kg] | other results |
| --- | --- | --- | --- | --- | --- | --- |
| 7.71 |  | 1.8 | 7.71 | CCC[C@H](NC1CCc2cc(F)ccc2C1)C(=O)Nc1cn(C(C)(C)CN2CCCC2)cn1 (mixture of isomers) |  |  |
| 7.71 | 5.21 |  |  | CCC[C@H](N[C@H]1CCc2cc(F)cc(F)c2C1)C(=O)Nc1cn(C(C)(C)CNC(C)C)cn1 | 41.2 | Ratio [1]: 3.5 |
| 7.91 |  | 1.3 | 8.05 | CCC[C@H](NC1CCc2cc(Cl)ccc2C1)C(=O)Nc1cn(C(C)(C)CN2CCCC2)cn1 (mixture of isomers) |  |  |
| 8.16 | 5.96 |  |  | CCC[C@H](N[C@H]1CCc2cc(F)cc(F)c2C1)C(=O)Nc1cn(C(C)(C)CN2CCOCC2)cn1 | 2.9 | Ratio [1]: 16.3 |
| 8.27 |  | 1.5 | 8.39 | CCC[C@H](NC1CCc2cc(F)cc(F)c2C1)C(=O)Nc1cn(C(C)(C)CN2CCCC2)cn1 (mixture of isomers) |  |  |
| 8.31 | 5.29 |  |  | CCC[C@H](N[C@H]1CCc2cc(F)cc(F)c2C1)C(=O)Nc1cn(C(C)(C)CNCC(F)(F)F)cn1 | 14.6 | Ratio [1]: 37.7 |
| 8.34 | 5.52 |  |  | CCC[C@H](N[C@H]1CCc2cc(F)cc(F)c2C1)C(=O)Nc1cn(C(C)(C)CN(C)C)cn1 | 16.1 |  |
| 8.48 | 5.59 |  |  | CCC[C@H](N[C@H]1CCc2cc(F)cc(F)c2C1)C(=O)Nc1cn(C(C)(C)CN2CCCCC2)cn1 | 4.1 | Ratio [1]: 46.1 |
| 8.54 | 5.49 |  |  | CCC[C@H](N[C@H]1CCc2cc(F)cc(F)c2C1)C(=O)Nc1cn(C(C)(C)CN2CCCC2)cn1 | 9.9 | Ratio [1]: 9.8; Activity (Cavia porcellus [6]): Active; Activity (Cavia porcellus [7]): inactive; Activity (Cavia porcellus [8]): Active; Activity (Cavia porcellus [9]): inactive; Drug uptake [10]: 587 ng/mL; Ratio [11]: > 500; Activity (Cavia porcellus [12]): Active; Activity (Cavia porcellus [13]): 33%; Cp [14]: 100 ng/mL; Activity (Cavia porcellus [15]): Non-toxic; Activity (Cavia porcellus [16]): Active; Activity (Cavia porcellus [17]): Active; Activity (Cavia porcellus [18]): Active; Activity (Cavia porcellus [19]): 30%; Activity (Cavia porcellus [20]): 31% |
